Measurements reported in the array DNA melting data of Ke et al. (doi:10.1101/2024.01.08.574731).

What was measured:
[1] = melting temperature; fluorescence melt of hairpins on a sequencing array, two-state fit, raised by 9.35 °C to match UV melts; conditions: sodium 0.088 M
In short: (§1)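 In 50 mM Na-HEPES pH 8.0 containing 25 mM NaCl, hairpins from the library on a sequenced MiSeq flow cell were imaged for Cy3 fluorescence at 2.5 °C steps up to 60 °C, with Cy3 and quencher oligos annealed. After normalisation to pre-quench Cy3 and to control constructs, two-state fits with bootstrapping gave melting temperature and folding enthalpy. Four replicates were combined by inverse-variance weighting, and fitted temperatures were shifted up by 9.35 °C to match UV melts.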

[2] = folding enthalpy; higher = less favourable; fluorescence melt of hairpins on a sequencing array, two-state fit; conditions: sodium 0.088 M
In short: as §1

Sequence: GCGTGCGGAAACGCATGC ((.((((....)))).))
- Tm [1]: 67.4 °C
- folding enthalpy [2]: -31 kcal/mol

Sequence: GCGTGCTCGAAAGAGCGC (((..(((....))))))
- Tm [1]: 51.5 °C
- folding enthalpy [2]: -10.2 kcal/mol

Sequence: GCGTGGATACGC ((((....))))
- Tm [1]: 66.6 °C
- folding enthalpy [2]: -28.2 kcal/mol

Sequence: GCGTGGCGAAAGCAAGGC ((.(.((....)).).))
- Tm [1]: 46.6 °C
- folding enthalpy [2]: -18.8 kcal/mol

Sequence: GCGTGGCGAAAGCCTGGC ((..(((....)))..))
- Tm [1]: 52.4 °C
- folding enthalpy [2]: -17.4 kcal/mol

Sequence: GCGTGGCGAAAGCCTTGC ((..(((....)))..))
- Tm [1]: 48 °C
- folding enthalpy [2]: -16.4 kcal/mol

Sequence: GCGTGGCGAAAGCTCCGC (((..((....))..)))
- Tm [1]: 54.8 °C
- folding enthalpy [2]: -22.1 kcal/mol

Sequence: GCGTGGCGAAAGCTGCGC (((..((....))..)))
- Tm [1]: 67.9 °C
- folding enthalpy [2]: -40.4 kcal/mol

Sequence: GCGTGGCGAAAGCTTCGC (((..((....))..)))
- Tm [1]: 59.5 °C
- folding enthalpy [2]: -23.6 kcal/mol

Sequence: GCGTGGTCGAAAGACCGC (((..(((....))))))
- Tm [1]: 53.2 °C
- folding enthalpy [2]: -10.9 kcal/mol

Sequence: GCGTGTCGAAAGACCGC (((.(((....))))))
- Tm [1]: 67 °C
- folding enthalpy [2]: -33 kcal/mol

Sequence: GCGTGTGCGAAAGCACGC (((..(((....))))))
- Tm [1]: 57.5 °C
- folding enthalpy [2]: -9.9 kcal/mol

Sequence: GCGTGTTACGC ((((...))))
- Tm [1]: 61.6 °C
- folding enthalpy [2]: -24 kcal/mol

Sequence: GCGTGTTGACGC ((((....))))
- Tm [1]: 55 °C
- folding enthalpy [2]: -23.9 kcal/mol

Sequence: GCGTTAACGAAAGTTCGC (((..(((....))))))
- Tm [1]: 46.8 °C
- folding enthalpy [2]: -29.4 kcal/mol

Sequence: GCGTTACAACGC ((((....))))
- Tm [1]: 58.6 °C
- folding enthalpy [2]: -26.4 kcal/mol

Sequence: GCGTTACCACGC ((((....))))
- Tm [1]: 52.8 °C
- folding enthalpy [2]: -24.2 kcal/mol

Sequence: GCGTTACGACGC ((((....))))
- Tm [1]: 56.8 °C
- folding enthalpy [2]: -25.9 kcal/mol

Sequence: GCGTTAGACGC ((((...))))
- Tm [1]: 51.3 °C
- folding enthalpy [2]: -18.1 kcal/mol

Sequence: GCGTTAGCACGC ((((....))))
- Tm [1]: 61.7 °C
- folding enthalpy [2]: -8.5 kcal/mol

Sequence: GCGTTAGGAAACTAGTGC ((..(((....)))..))
- Tm [1]: 25.7 °C
- folding enthalpy [2]: -11.4 kcal/mol

Sequence: GCGTTAGTACGC ((((....))))
- Tm [1]: 51.1 °C
- folding enthalpy [2]: -19.8 kcal/mol

Sequence: GCGTTATCGAAAGATCGC (((..(((....))))))
- Tm [1]: 44.3 °C
- folding enthalpy [2]: -26.1 kcal/mol

Sequence: GCGTTCAGACGC ((((....))))
- Tm [1]: 53.6 °C
- folding enthalpy [2]: -23.8 kcal/mol

Sequence: GCGTTCCGAAAGGACCGC (((.(((....))).)))
- Tm [1]: 58.4 °C
- folding enthalpy [2]: -46.4 kcal/mol

Sequence: GCGTTCCGAAAGGACGC (((.(((....))))))
- Tm [1]: 63.3 °C
- folding enthalpy [2]: -41.9 kcal/mol

Sequence: GCGTTCCGACGC ((((....))))
- Tm [1]: 58 °C
- folding enthalpy [2]: -27.8 kcal/mol

Sequence: GCGTTCGAAAGAACCCGC ((((((....)))..)))
- Tm [1]: 40.8 °C
- folding enthalpy [2]: -14.2 kcal/mol

Sequence: GCGTTCGAAAGAAGTCGC ((((((....)))..)))
- Tm [1]: 37.7 °C
- folding enthalpy [2]: -26.4 kcal/mol

Sequence: GCGTTCGAAAGAATACGC ((((((....)))..)))
- Tm [1]: 47.5 °C
- folding enthalpy [2]: -27.3 kcal/mol

Sequence: GCGTTCGAAAGAATTCGC ((((((....)))..)))
- Tm [1]: 36.2 °C
- folding enthalpy [2]: -26.6 kcal/mol

Sequence: GCGTTCGAACGC ((((....))))
- Tm [1]: 56.9 °C
- folding enthalpy [2]: -36 kcal/mol

Sequence: GCGTTGAAACGC ((((....))))
- Tm [1]: 53.5 °C
- folding enthalpy [2]: -20.8 kcal/mol

Sequence: GCGTTGACACGC ((((....))))
- Tm [1]: 50.1 °C
- folding enthalpy [2]: -21.2 kcal/mol

Sequence: GCGTTGACGAAAGTCCGC (((..(((....))))))
- Tm [1]: 51.4 °C
- folding enthalpy [2]: -24.1 kcal/mol

Sequence: GCGTTGCCGAAAGGCCGC (((..(((....))))))
- Tm [1]: 55.6 °C
- folding enthalpy [2]: -16.6 kcal/mol

Sequence: GCGTTGCGAAAGCACGGC ((..(((....)))..))
- Tm [1]: 58.9 °C
- folding enthalpy [2]: -13.6 kcal/mol

Sequence: GCGTTGCGAAAGCACTGC ((..(((....)))..))
- Tm [1]: 46.1 °C
- folding enthalpy [2]: -18.2 kcal/mol

Sequence: GCGTTGCGAAAGCATCGC (((.(((....))).)))
- Tm [1]: 61.3 °C
- folding enthalpy [2]: -55.8 kcal/mol

Sequence: GCGTTGCGAAAGCCACGC ((((.((....)).))))
- Tm [1]: 66.6 °C
- folding enthalpy [2]: -36.6 kcal/mol

Sequence: GCGTTGCGAAAGCCTCGC (((..((....))..)))
- Tm [1]: 58.1 °C
- folding enthalpy [2]: -18.5 kcal/mol

Sequence: GCGTTGGCGAAAGCCCGC (((..(((....))))))
- Tm [1]: 57.3 °C
- folding enthalpy [2]: -18.8 kcal/mol

Sequence: GCGTTGGGAAACCAATGC ((.((((....)))).))
- Tm [1]: 54.3 °C
- folding enthalpy [2]: -43.2 kcal/mol

Sequence: GCGTTGTACGC ((((...))))
- Tm [1]: 65.8 °C
- folding enthalpy [2]: -19 kcal/mol

Sequence: GCGTTGTGACGC ((((....))))
- Tm [1]: 59 °C
- folding enthalpy [2]: -31.6 kcal/mol

Sequence: GCGTTTAAACGC ((((....))))
- Tm [1]: 54.7 °C
- folding enthalpy [2]: -29.4 kcal/mol

Sequence: GCGTTTCCGAAAGGACGC (((..(((....))))))
- Tm [1]: 49.7 °C
- folding enthalpy [2]: -24.5 kcal/mol

Sequence: GCGTTTCGAAAGAACCGC (((.(((....))).)))
- Tm [1]: 52.4 °C
- folding enthalpy [2]: -39.8 kcal/mol

Sequence: GCGTTTCGACGC ((((....))))
- Tm [1]: 55.9 °C
- folding enthalpy [2]: -28.6 kcal/mol

Sequence: GCGTTTGTACGC ((((....))))
- Tm [1]: 54.9 °C
- folding enthalpy [2]: -25.4 kcal/mol

Sequence: GCGTTTTCGAAAGAACGC (((..(((....))))))
- Tm [1]: 49.6 °C
- folding enthalpy [2]: -32 kcal/mol

Sequence: GCTAAACGAAAGTTAAGC (((.(((....))).)))
- Tm [1]: 44.3 °C
- folding enthalpy [2]: -29.1 kcal/mol

Sequence: GCTAAATCGAAAGATAGC (((..(((....))))))
- Tm [1]: 33.9 °C
- folding enthalpy [2]: -18.4 kcal/mol

Sequence: GCTAACCGAAAGGTAAGC (((.(((....))).)))
- Tm [1]: 52.1 °C
- folding enthalpy [2]: -30.8 kcal/mol

Sequence: GCTAACGAAAGTTCAAGC ((((((....)))..)))
- Tm [1]: 30.9 °C
- folding enthalpy [2]: -12.5 kcal/mol

Sequence: GCTAACGAAAGTTCAGC ((((((....))).)))
- Tm [1]: 39 °C
- folding enthalpy [2]: -21.8 kcal/mol

Sequence: GCTAACGAAAGTTGAGC ((((((....))).)))
- Tm [1]: 41.5 °C
- folding enthalpy [2]: -26.1 kcal/mol

Sequence: GCTAACGAAAGTTTCAGC ((((((....)))..)))
- Tm [1]: 29.7 °C
- folding enthalpy [2]: -14.2 kcal/mol

Sequence: GCTAACGGAAACGTTAAC (.(((((....))))).)
- Tm [1]: 34.8 °C
- folding enthalpy [2]: -16.1 kcal/mol

Sequence: GCTAACGGAAACGTTGGC ((.((((....)))).))
- Tm [1]: 52.6 °C
- folding enthalpy [2]: -36.1 kcal/mol

Sequence: GCTAAGAAATTAGC (((((....)))))
- Tm [1]: 39.5 °C
- folding enthalpy [2]: -16.8 kcal/mol

Sequence: GCTAAGCGAAAGCATCGC ((.(.((....)).).))
- Tm [1]: 30.7 °C
- folding enthalpy [2]: -11.1 kcal/mol

Sequence: GCTAAGCGAAAGCCGAGC (((..((....))..)))
- Tm [1]: 42.2 °C
- folding enthalpy [2]: -19.1 kcal/mol

Sequence: GCTAAGCGAAAGCGTTGC ((.(.((....)).).))
- Tm [1]: 53.4 °C
- folding enthalpy [2]: -20 kcal/mol

Sequence: GCTAAGCGAAAGCTTCGC ((.((((....)))).))
- Tm [1]: 53.8 °C
- folding enthalpy [2]: -20.9 kcal/mol

Sequence: GCTAATCGAAAGATAGC (((.(((....))))))
- Tm [1]: 44.6 °C
- folding enthalpy [2]: -26.4 kcal/mol

Sequence: GCTAATCGAAAGATCAGC (((.(((....))).)))
- Tm [1]: 41.2 °C
- folding enthalpy [2]: -29.4 kcal/mol

Sequence: GCTAATGGAAACACTAGC ((((.((....)).))))
- Tm [1]: 31.2 °C
- folding enthalpy [2]: -23.9 kcal/mol

Sequence: GCTAATGGAAACATTGGC ((.((((....)))).))
- Tm [1]: 45.6 °C
- folding enthalpy [2]: -41.2 kcal/mol

Sequence: GCTACCGAAAGGTAGAGC ((((((....)))..)))
- Tm [1]: 53.7 °C
- folding enthalpy [2]: -19.1 kcal/mol

Sequence: GCTACCGAAAGGTCCAGC ((((((....)))..)))
- Tm [1]: 29 °C
- folding enthalpy [2]: -11.4 kcal/mol
